Measurements: the RNAGym collection of RNA variant scans (doi:10.1038/s41586-018-0170-7)

B1: tRNA (parent)
chain: GUUCCGUUGGCGUAAUGGUAACGCGUCUCCCUCCUAAGGAGAAGACUGCGGGUUCGAGUCCCGUACGGAACG

Variants of: B1
Assay: yeast fitness, log relative to wild type (ln ratio); higher = fitter; tRNA-Arg(CCU), competitive growth, 37 C, 1 M NaCl
Outline: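 Fitness is the natural log of each genotype's generations divided by the wild type's. Generations were derived as OD-scaled log2 output/input frequency from 125 bp paired-end Illumina counts, weighting replicates by inverse variance. Pools of the tRNA-Arg(CCU) variant library, on a HIS3 centromeric plasmid in BY4742 lacking the chromosomal gene, grew ~6.5 generations (~26.5 h) in SC-HIS 1M NaCl at 37 °C after 4 generations in SC-HIS at 30 °C.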
With G1A G6U C27U C46U A70G C71U the “yeast fitness (ln)” value was -0.262. For G1A G6U C27U C46U A70U C71U, the “yeast fitness (ln)” value was -0.278. In the case of G1A G6U A43C C66A A69G A70G C71U, the “yeast fitness (ln)” value is reported as -0.348. In the case of G1A G6U C27U C46U A69G A70G, the “yeast fitness (ln)” value is reported as -0.307. In the case of G1A G6U C27U C46U A69G A70U, the “yeast fitness (ln)” value is reported as -0.299. With G1A G6U C27U C46U A70G the “yeast fitness (ln)” value was -0.191. For G1A G6U C27U C46U A70U, the “yeast fitness (ln)” value was -0.274. With G1A G6U C27U A43C C66U A70U the “yeast fitness (ln)” value was -0.381. In the case of G1A G6U C27U A43C C66U A70G, the “yeast fitness (ln)” value is reported as -0.609. With G1A G6U A43C C46U C66A A70G C71U the “yeast fitness (ln)” value was -0.237. For G1A G6U C27U C46U A69G C71U, the “yeast fitness (ln)” value was -0.291. For G1A G6U C27U A43C C66U A70G C71U, the “yeast fitness (ln)” value was -0.415. With G1A G6U A43C C46U C66U A69G A70U the “yeast fitness (ln)” value was -0.305. In the case of G1A G6U A43C C46U C66U A69G A70G, the “yeast fitness (ln)” value is reported as -0.389. In the case of G1A G6U C27U A70G, the “yeast fitness (ln)” value is reported as -0.277. In the case of G1A G6U C27U A70U, the “yeast fitness (ln)” value is reported as -0.232. With G1A G6U C27U A43C C46U C66U A69G C71U the “yeast fitness (ln)” value was -0.423. In the case of G1A G6U C27U C46U C66U A70U C71U, the “yeast fitness (ln)” value is reported as -0.438. In the case of G1A G6U C27U A69G A70G, the “yeast fitness (ln)” value is reported as -0.379. With G1A G6U C27U A69G A70U the “yeast fitness (ln)” value was -0.29. With G1A G6U C27U C46U C66U the “yeast fitness (ln)” value was -0.313. In the case of G1A G6U C27U C46U C66A, the “yeast fitness (ln)” value is reported as -0.32. In the case of G1A G6U C27U A70U C71U, the “yeast fitness (ln)” value is reported as -0.335. For G1A G6U C27U C46U C66A A69G C71U, the “yeast fitness (ln)” value was -0.187. With G1A G6U A43C C66A A69G A70U C71U the “yeast fitness (ln)” value was -0.344. With G1A G6U C27U C66A A69G A70G C71U the “yeast fitness (ln)” value was -0.31. In the case of G1A G6U A43C C66U C71U, the “yeast fitness (ln)” value is reported as -0.333. In the case of G1A G6U C27U C66A A69G A70U C71U, the “yeast fitness (ln)” value is reported as -0.223. In the case of G1A G6U C27U A43C C66A A70G, the “yeast fitness (ln)” value is reported as -0.33. For G1A G6U C27U A43C C66A A70U, the “yeast fitness (ln)” value was -0.264. In the case of G1A G6U C27U A43C C66U A69G A70U C71U, the “yeast fitness (ln)” value is reported as -0.435. In the case of G1A G6U C27U C46U C66U A69G A70U, the “yeast fitness (ln)” value is reported as -0.454. In the case of G1A G6U C27U C46U C66U A69G A70G, the “yeast fitness (ln)” value is reported as -0.28. With G1A G6U C27U A43C A70G the “yeast fitness (ln)” value was -0.439. In the case of G1A G6U C27U A43C A70U, the “yeast fitness (ln)” value is reported as -0.331. For G1A G6U C27U A43C A69G A70G, the “yeast fitness (ln)” value was -0.536. For G1A G6U C27U A43C A69G A70U, the “yeast fitness (ln)” value was -0.481. In the case of G1A G6U C27U C46U A69G A70U C71U, the “yeast fitness (ln)” value is reported as -0.431. For G1A G6U C27U A43C C46U C66A C71U, the “yeast fitness (ln)” value was -0.138. With G1A G6U C27U A43C C46U C66U A69G A70U C71U the “yeast fitness (ln)” value was -0.565. In the case of G1A G6U C27U A43C C46U A69G A70U, the “yeast fitness (ln)” value is reported as -0.347. In the case of G1A G6U C27U A43C C46U A69G A70G, the “yeast fitness (ln)” value is reported as -0.346. In the case of G1A G6U C27U A43C C71U, the “yeast fitness (ln)” value is reported as -0.352. In the case of G1A G6U C27U C66A C71U, the “yeast fitness (ln)” value is reported as -0.0761. With G1A G6U C27U A43C C66A A70G C71U the “yeast fitness (ln)” value was -0.411. With G1A G6U C27U C46U C66A A70G C71U the “yeast fitness (ln)” value was -0.23. In the case of G1A G6U C27U A43C A69G A70U C71U, the “yeast fitness (ln)” value is reported as -0.58. In the case of G1A G6U C27U A43C C66A A70U C71U, the “yeast fitness (ln)” value is reported as -0.608. For G1A G6U C27U A43C C46U A70G C71U, the “yeast fitness (ln)” value was -0.321. With G1A G6U C27U A43C C46U C66U C71U the “yeast fitness (ln)” value was -0.364. With G1A G6U C27U A43C C66U A69G C71U the “yeast fitness (ln)” value was -0.258. For G1A G6U C27U A43C C46U A70G, the “yeast fitness (ln)” value was -0.385. For G1A G6U C27U A43C C46U A70U, the “yeast fitness (ln)” value was -0.346. In the case of G1A G6U C27U C66U A69G A70U, the “yeast fitness (ln)” value is reported as -0.368. For G1A G6U C27U C66U A69G A70G, the “yeast fitness (ln)” value was -0.47. With G1A G6U C27U A43C C66U A69G A70U the “yeast fitness (ln)” value was -0.469. In the case of G1A G6U C27U A43C C66U A69G A70G, the “yeast fitness (ln)” value is reported as -0.51. With G1A G6U C27U C66A A70G C71U the “yeast fitness (ln)” value was -0.531. In the case of G1A G6U C27U C46U C66U A69G A70G C71U, the “yeast fitness (ln)” value is reported as -0.388. For G1A G6U A69G A70U, the “yeast fitness (ln)” value was -0.131. In the case of G1A G6U A69G A70G, the “yeast fitness (ln)” value is reported as -0.198. For G1A G6U C27U C46U C66A A70G, the “yeast fitness (ln)” value was -0.233. For G1A G6U C27U C46U C66A A70U, the “yeast fitness (ln)” value was -0.249. For G1A G6U A43C C66A A69G C71U, the “yeast fitness (ln)” value was -0.863. For G1A G6U C27U C46U C71U, the “yeast fitness (ln)” value was -0.239. For G1A G6U C27U A43C C46U C66U A70G C71U, the “yeast fitness (ln)” value was -0.596. With G1A G6U A69G A70G C71U the “yeast fitness (ln)” value was -0.247. In the case of G1A G6U A43C C46U C66A A70U C71U, the “yeast fitness (ln)” value is reported as -0.334. In the case of G1A G6U C27U A43C C46U C66A A69G A70G, the “yeast fitness (ln)” value is reported as -0.432. In the case of G1A G6U C27U A43C C46U A69G A70G C71U, the “yeast fitness (ln)” value is reported as -0.414. With G1A G6U C27U A69G A70U C71U the “yeast fitness (ln)” value was -0.505. For G1A G6U C27U A43C C46U C66U A69G A70U, the “yeast fitness (ln)” value was -0.452. In the case of G1A G6U C27U A43C C46U C66U A69G A70G, the “yeast fitness (ln)” value is reported as -0.353. With G1A G6U A43C C66A A70G the “yeast fitness (ln)” value was -0.135. For G1A G6U A43C C66A A70U, the “yeast fitness (ln)” value was -0.411. For G1A G6U A43C C46U C66U A70G C71U, the “yeast fitness (ln)” value was -0.278. In the case of G1A G6U A43C C46U C66U A69G A70G C71U, the “yeast fitness (ln)” value is reported as -0.333. In the case of G1A G6U C27U C46U, the “yeast fitness (ln)” value is reported as -0.207. For G1A G6U C27U C66U A69G A70G C71U, the “yeast fitness (ln)” value was -0.386. For G1A G6U C27U A43C C46U A69G C71U, the “yeast fitness (ln)” value was -0.328. With G1A G6U C27U C46U C66A A69G A70G C71U the “yeast fitness (ln)” value was -0.58. With G1A G6U A43C C46U C66A A69G A70G C71U the “yeast fitness (ln)” value was -0.393. In the case of G1A G6U A70G, the “yeast fitness (ln)” value is reported as -0.192.
